# Results collected from several papers.
# Lines come from different studies, so protocols differ.
# SLCO1B1: Solute carrier organic anion transporter family member 1B1 (SLCO1B1, Homo sapiens, UniProt Q9Y6L6)
# LNPEP: Leucyl-cystinyl aminopeptidase (LNPEP, Homo sapiens, UniProt Q9UIQ6)
# MMP13: Collagenase 3 (MMP13, Homo sapiens, UniProt P45452)
SMILES,target,test,test system,setting,IC50
CCOC(=O)Nc1ccc2c(c1)N(C(=O)CCN1CCOCC1)c1ccccc1S2,SLCO1B1,"transporter uptake, inhibitor, fluorescence",CHO,"30 min, pH 7.4",8.1 µM
Cc1ncsc1-c1ccc(CNC(=O)[C@@H]2C[C@@H](O)CN2C(=O)[C@@H](NC(=O)C2(F)CC2)C(C)(C)C)c(OCCOc2ccc(CN3CCN(c4cc(-c5ccccc5O)nnc4N)CC3)cc2)c1,"Protein polybromo-1, bromodomain (PBRM1, Homo sapiens, UniProt Q86U86)","cell-free assay, TR-FRET",,,0.504 µM
O=S(=O)(Nc1cccc(-c2nnn[nH]2)c1)c1c(F)cc(Br)cc1F,LNPEP,"enzyme activity, inhibitor, fluorescence",,,7.5 µM
CC(C)C[C@H](NC(=O)[C@H]1O[C@@H]1C(=O)O)C(=O)NCCCCN=C(N)N,"Papain (Carica papaya, UniProt P00784)","enzyme activity, inhibitor",,,0.00015 µM
Cc1noc(-c2cc3cc(-c4nc(C(=O)NCc5ccc(=O)[nH]c5)[nH]c4C)ccc3[nH]2)n1,MMP13,"enzyme activity, inhibitor, FRET",,,0.00033 µM
Cc1cc(S(=O)(=O)Nc2cccc(-c3nnn[nH]3)c2)ccc1C(F)(F)F,LNPEP,"enzyme activity, inhibitor, fluorescence",,,2.3 µM
CC(C)c1cc(NC(=O)Nc2ccc(F)c(F)c2)n(-c2ccccc2)n1,"Kir3.1/Kir3.4 (Homo sapiens, UniProt P48544+P48549)","enzyme activity in cells, inhibitor",,,4.1 µM
O=S(=O)(Nc1cccc(-c2nnn[nH]2)c1)c1scc2ccccc12,LNPEP,"enzyme activity, inhibitor, fluorescence",,,10.9 µM
Nc1nc(N)c2nc(CNc3cccc4ccccc34)cnc2n1,"Cytochrome P450 3A4 (CYP3A4, Homo sapiens, UniProt P08684)","enzyme activity, inhibitor, luciferase",,,66.1 µM
O=C(CNC(=O)c1ccccc1)OC(C(=O)Nc1cc(C(F)(F)F)ccc1Cl)c1ccccc1 (stereo not shown),"Cruzipain (Trypanosoma cruzi, UniProt P25779)","enzyme activity, inhibitor",,,7 µM
CCOc1cc(CC(=O)N[C@@H](CC(C)C)c2ccccc2N2CCCCC2)ccc1C(=O)O,SLCO1B1,"transporter uptake, inhibitor, fluorescence",CHO,"30 min, pH 7.4",1.1 µM
Cn1nc(C(=O)NCc2ccc(C(=O)O)cc2)cc1-c1ccc2[nH]c(-c3cncnc3)cc2c1,MMP13,"enzyme activity, inhibitor, FRET",,,0.0068 µM
Cc1ccc(C(C)C)c(O)c1,"gbr-2 (Haemonchus contortus, UniProt O46124)","ion current, antagonist, two-electrode voltage clamp",,oocytes,1200 µM
Cc1noc(-c2cc3cc(-c4nc(C(=O)NCc5ccccn5)[nH]c4C)ccc3[nH]2)n1,MMP13,"enzyme activity, inhibitor, FRET",,,0.0031 µM
CCn1c(-c2nc3ccc(C(=O)N4CCCC(N)C4)cc3n2C)cc2ccccc21 (stereo not shown),"Muscarinic acetylcholine receptor M1 (CHRM1, Homo sapiens, UniProt P11229)","calcium signal, antagonist, fluorescence",,,> 15.8 µM
CCC1CN(C(=O)NCC(F)(F)F)CC1c1nc(N)nc2[nH]ccc12 (stereo not shown),"Tyrosine-protein kinase JAK1 (JAK1, Homo sapiens, UniProt P23458)","enzyme activity, inhibitor, ADP detection",,,9.6 µM
CCOc1ccc(C[C@@H](N)C(=O)N[C@@H](Cc2ccccc2)C(=O)NC2CCN(C(=N)N)CC2)cc1,"Coagulation factor XII, trypsin-like site (F12, Homo sapiens, UniProt P00748)","enzyme activity, inhibitor, fluorescence",,,> 10 µM
NCc1ccc(Nc2ncc(F)c(Nc3ccccc3)n2)cc1,"Serine/threonine-protein kinase PAK 4 (PAK4, Homo sapiens, UniProt O96013)","enzyme activity, inhibitor",,lysate,> 10 µM
C=CCOc1cccc2c1-c1c(c3c(n1C(C)C)CCCC3=O)C2=O,"Casein kinase II subunit alpha' (CSNK2A2, Homo sapiens, UniProt P19784, C336S)","enzyme activity, inhibitor",,,0.273 µM
Nc1ncc2c(n1)-c1c([nH]c3ccc(-c4ccc(F)cc4)cc13)CCC2,"Dual serine/threonine and tyrosine protein kinase (DSTYK, Homo sapiens, UniProt Q6XUX3)","enzyme activity, inhibitor, radiometric",,,3.9 µM
Cc1ccc(S(=O)(=O)Nc2cccc(-c3nnn[nH]3)c2)cc1C(F)(F)F,LNPEP,"enzyme activity, inhibitor, fluorescence",,,2.3 µM
O=c1ccc2c(OCCCCOc3ccccc3)c3ccoc3c(O)c2o1,"Potassium voltage-gated channel subfamily A member 3 (Kcna3, Mus musculus, UniProt P16390)","ion current, inhibitor, patch clamp",,,0.159 µM
